Test results reported in ChEMBL document CHEMBL3112573, “Design, synthesis and evaluation of acridine and fused-quinoline derivatives as potential anti-tuberculosis agents” (Eur J Med Chem, 2014).
In brackets after ≈: the same amount, converted by molar mass.

Experiments:
Format in all cases: functional
[1] = system: Mycobacterium tuberculosis; assay: Antimicrobial activity against isoniazid-resistant Mycobacterium tuberculosis H37Rv SRI 1369 assessed as growth inhibition at MIC after 7 days by broth microdilution assay relative to control
How it was run: (§1)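 Broth microdilution per CLSI in Middlebrook 7H9 + OADC; ten two-fold dilutions; inoculum targeted 1.0 × 10^6 CFU/mL M. tuberculosis; 37 °C, ~90% humidity, 7 days. Wells scored visually for turbidity, partial or complete clearing; MIC = lowest concentration visually inhibiting growth; percent inhibition at the MIC also recorded. Duplicates; rifampin or isoniazid positive control, medium-only and organism-only controls.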

[2] = system: Mycobacterium tuberculosis; assay: Antimicrobial activity against ofloxacin-resistant Mycobacterium tuberculosis H37Rv SRI 4000 assessed as growth inhibition at MIC after 7 days by broth microdilution assay relative to control; how it was run: as §1
[3] = system: Mycobacterium tuberculosis; assay: Antimicrobial activity against isoniazid-resistant Mycobacterium tuberculosis H37Rv SRI 1369 assessed as growth inhibition after 7 days by broth microdilution assay; conditions: H37Rv SRI 1369, 168 h; how it was run: as §1
[4] = system: Mycobacterium tuberculosis; assay: Antimicrobial activity against ofloxacin-resistant Mycobacterium tuberculosis H37Rv SRI 4000 assessed as growth inhibition after 7 days by broth microdilution assay; conditions: H37Rv SRI 4000, 168 h; how it was run: as §1
[5] = system: Mycobacterium tuberculosis; assay: Antimicrobial activity against rifampin-resistant Mycobacterium tuberculosis H37Rv SRI 1367 assessed as growth inhibition after 7 days by broth microdilution assay; conditions: H37Rv SRI 1367, 168 h; how it was run: as §1
[6] = system: Mycobacterium tuberculosis; assay: Antimicrobial activity against rifampin-resistant Mycobacterium tuberculosis H37Rv SRI 1367 assessed as growth inhibition at MIC after 7 days by broth microdilution assay relative to control; how it was run: as §1

Row | Structure (SMILES) | growth inhibition (GI) [1] [%] | growth inhibition (GI) [2] [%] | MIC [3] [µg/mL] | MIC [4] [µg/mL] | MIC [5] [µg/mL] | growth inhibition (GI) [6] [%]
1 | Clc1ccc2nc3c(c(-c4ccccc4)c2c1)CCC3 | 69 | 81 | 6.25 (≈ 22.3 µM) | 12.5 (≈ 44.7 µM) | 6.25 (≈ 22.3 µM) | 83
2 | O=[N+]([O-])c1ccc2nc3c(c(-c4ccccc4)c2c1)CCCC3 | 41 | 50 | 6.25 (≈ 20.5 µM) | 3.12 (≈ 10.3 µM) | 3.12 (≈ 10.3 µM) | 69
3 | O=[N+]([O-])c1ccc2nc3c(c(-c4ccccc4)c2c1)CCCCC3 | 52 | 70 | 37.5 (≈ 118 µM) | 37.5 (≈ 118 µM) | 37.5 (≈ 118 µM) | 72
4 | NNC(=O)c1ccncc1 [ISONIAZID] |  |  |  |  | 0.02 (≈ 0.146 µM) | 85
5 | CO[C@H]1/C=C/O[C@@]2(C)Oc3c(C)c(O)c4c(O)c(c(/C=N/N5CCN(C)CC5)c(O)c4c3C2=O)NC(=O)/C(C)=C\C=C\[C@H](C)[C@H](O)[C@@H](C)[C@@H](O)[C@@H](C)[C@H](OC(C)=O)[C@@H]1C [RIFAMPIN] | 74 | 71 | 0.02 (≈ 0.0243 µM) | 1.56 (≈ 1.9 µM) |  | 
